Activity calls are given as the source filed them. The rule behind the calls is not given here.
Experiments:
[1] = system: T1, Discoidin domain-containing receptor 2 (Homo sapiens), Q16832 [I638F]; experiment: Inhibition of DDR2 I638F mutant in human NCI-H2286 cells assessed as decrease in AKT phosphorylation at […] after 2 hrs by Western blot analysis; format: cell-based
T1 sequence (whole entry): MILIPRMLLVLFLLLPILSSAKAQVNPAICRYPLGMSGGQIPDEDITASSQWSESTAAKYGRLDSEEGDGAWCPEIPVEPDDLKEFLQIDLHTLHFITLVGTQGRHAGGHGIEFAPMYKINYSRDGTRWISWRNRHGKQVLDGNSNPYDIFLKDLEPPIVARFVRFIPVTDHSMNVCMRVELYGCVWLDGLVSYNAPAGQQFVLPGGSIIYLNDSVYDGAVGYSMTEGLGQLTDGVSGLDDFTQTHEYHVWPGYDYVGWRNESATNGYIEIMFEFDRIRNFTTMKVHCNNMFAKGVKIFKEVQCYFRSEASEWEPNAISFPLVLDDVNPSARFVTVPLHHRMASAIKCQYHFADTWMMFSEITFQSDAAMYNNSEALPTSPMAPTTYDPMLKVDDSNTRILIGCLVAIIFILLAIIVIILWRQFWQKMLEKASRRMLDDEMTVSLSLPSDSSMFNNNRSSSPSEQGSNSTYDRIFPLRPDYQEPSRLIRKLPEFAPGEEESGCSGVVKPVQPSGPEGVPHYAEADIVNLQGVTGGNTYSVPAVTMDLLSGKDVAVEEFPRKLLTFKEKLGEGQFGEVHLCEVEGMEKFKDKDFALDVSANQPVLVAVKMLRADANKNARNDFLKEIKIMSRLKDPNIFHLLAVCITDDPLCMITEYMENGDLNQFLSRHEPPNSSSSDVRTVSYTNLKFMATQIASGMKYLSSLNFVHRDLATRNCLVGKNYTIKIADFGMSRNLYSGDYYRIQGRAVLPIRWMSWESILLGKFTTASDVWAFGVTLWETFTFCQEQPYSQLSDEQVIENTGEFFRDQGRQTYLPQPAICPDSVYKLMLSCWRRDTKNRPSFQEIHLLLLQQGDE
Outline: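 NCI-H2286 cells exposed to compound for 2 h at 37 °C and lysed in SDS sample buffer. Lysates run on 10% SDS-PAGE and blotted to nitrocellulose. Membranes probed for phospho- and total DDR2, ERK and Akt, with GAPDH as loading control, and detected by HRP secondary antibody and enhanced chemiluminescence.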

[2] = molecular target: Tyrosine-protein kinase BTK (Homo sapiens) (UniProt Q06187); experiment: Inhibition of BTK (unknown origin) at 1000 nM relative to control
[3] = molecular target: ALK tyrosine kinase receptor (Homo sapiens) (UniProt Q9UM73); experiment: Inhibition of ALK (unknown origin) at 100 nM relative to control
[4] = system: KG-1; experiment: Antiproliferative activity against human KG1 cells after 72 hrs by CCK8 assay; settings: KG-1, 72 h
[5] = molecular target: Fibroblast growth factor receptor 2 (Homo sapiens) (UniProt P21802); experiment: Inhibition of FGFR2 (unknown origin) at 1000 nM relative to control
Outline: (§1)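 Purified recombinant kinase domains run in ELISA on precoated poly(Glu,Tyr) 4:1 (20 µg/mL) with 10 µM ATP in 50 mM HEPES pH 7.4, 50 mM MgCl2, 0.5 mM MnCl2, 0.2 mM Na3VO4, 1 mM DTT; 1% DMSO control; 60 min at 37 °C. Phosphotyrosine read by PY99 antibody, HRP anti-mouse IgG, OPD/H2O2 at 490 nm; inhibition = [1−A490/A490control]×100%; two separate experiments.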

[6] = molecular target: Mitogen-activated protein kinase 1 (Homo sapiens) (UniProt P28482); experiment: Inhibition of ERK2 (unknown origin) at 1000 nM relative to control
[7] = Antiproliferative activity against human UM-UC-14 cells harboring FGFR3 mutation after 72 hrs by CCK8 assay; format: functional, cell-based; settings: UMUC14, 72 h
Outline: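 Cells seeded at low density in growth medium and compounds added the next day. Incubated 72 h, then proliferation read by sulforhodamine B, MTT or CCK-8. IC50 obtained by four-parameter concentration-response curve fitting.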

[8] = molecular target: T2, Ephrin type-B receptor 2 (Homo sapiens) (UniProt P29323); experiment: Inhibition of EPH-B2 (unknown origin) at 10 nM relative to control; outline: as §1
T2 sequence (whole entry): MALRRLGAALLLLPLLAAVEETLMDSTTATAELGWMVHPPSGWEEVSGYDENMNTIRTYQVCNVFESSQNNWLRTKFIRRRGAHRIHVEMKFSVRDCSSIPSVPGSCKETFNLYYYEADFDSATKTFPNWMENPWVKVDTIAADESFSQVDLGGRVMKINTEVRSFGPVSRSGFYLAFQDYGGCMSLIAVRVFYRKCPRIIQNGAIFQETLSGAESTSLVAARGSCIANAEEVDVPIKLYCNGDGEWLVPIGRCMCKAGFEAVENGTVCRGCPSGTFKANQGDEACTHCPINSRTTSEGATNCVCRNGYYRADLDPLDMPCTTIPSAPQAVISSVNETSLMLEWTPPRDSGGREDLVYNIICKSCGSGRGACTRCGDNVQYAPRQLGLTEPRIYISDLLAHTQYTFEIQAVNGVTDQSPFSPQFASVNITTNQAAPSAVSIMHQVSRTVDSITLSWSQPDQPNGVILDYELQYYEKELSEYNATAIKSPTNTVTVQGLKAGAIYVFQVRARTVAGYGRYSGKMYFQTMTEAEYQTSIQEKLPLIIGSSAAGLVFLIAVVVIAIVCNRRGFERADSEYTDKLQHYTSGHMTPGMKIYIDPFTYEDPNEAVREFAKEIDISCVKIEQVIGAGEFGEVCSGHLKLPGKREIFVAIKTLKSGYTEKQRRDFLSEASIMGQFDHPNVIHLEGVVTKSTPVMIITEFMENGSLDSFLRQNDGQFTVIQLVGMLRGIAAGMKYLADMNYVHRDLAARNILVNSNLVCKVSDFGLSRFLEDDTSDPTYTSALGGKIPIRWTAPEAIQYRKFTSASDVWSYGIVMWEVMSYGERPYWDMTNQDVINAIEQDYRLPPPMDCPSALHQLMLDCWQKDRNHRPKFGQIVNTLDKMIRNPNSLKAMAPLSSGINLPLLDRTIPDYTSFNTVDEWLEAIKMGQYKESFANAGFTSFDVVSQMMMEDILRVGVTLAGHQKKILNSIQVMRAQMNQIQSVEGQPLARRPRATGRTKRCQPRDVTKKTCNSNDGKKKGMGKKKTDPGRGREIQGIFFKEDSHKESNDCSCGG

[9] = molecular target: ALK tyrosine kinase receptor (Homo sapiens) (UniProt Q9UM73); experiment: Inhibition of ALK (unknown origin) at 1000 nM relative to control
[10] = molecular target: Receptor tyrosine-protein kinase erbB-2 (Homo sapiens) (UniProt P04626); experiment: Inhibition of ErbB2 (unknown origin) at 1000 nM relative to control; outline: as §1
[11] = molecular target: Tyrosine-protein kinase JAK2 (Homo sapiens) (UniProt O60674); experiment: Inhibition of JAK2 (unknown origin) at 10 nM relative to control; outline: as §1
[12] = molecular target: T2, Ephrin type-B receptor 2 (Homo sapiens); experiment: Inhibition of EPH-B2 (unknown origin) at 100 nM relative to control; outline: as §1

ALK tyrosine kinase receptor (Homo sapiens), sequence (Q9UM73 19-1620 limits assumed): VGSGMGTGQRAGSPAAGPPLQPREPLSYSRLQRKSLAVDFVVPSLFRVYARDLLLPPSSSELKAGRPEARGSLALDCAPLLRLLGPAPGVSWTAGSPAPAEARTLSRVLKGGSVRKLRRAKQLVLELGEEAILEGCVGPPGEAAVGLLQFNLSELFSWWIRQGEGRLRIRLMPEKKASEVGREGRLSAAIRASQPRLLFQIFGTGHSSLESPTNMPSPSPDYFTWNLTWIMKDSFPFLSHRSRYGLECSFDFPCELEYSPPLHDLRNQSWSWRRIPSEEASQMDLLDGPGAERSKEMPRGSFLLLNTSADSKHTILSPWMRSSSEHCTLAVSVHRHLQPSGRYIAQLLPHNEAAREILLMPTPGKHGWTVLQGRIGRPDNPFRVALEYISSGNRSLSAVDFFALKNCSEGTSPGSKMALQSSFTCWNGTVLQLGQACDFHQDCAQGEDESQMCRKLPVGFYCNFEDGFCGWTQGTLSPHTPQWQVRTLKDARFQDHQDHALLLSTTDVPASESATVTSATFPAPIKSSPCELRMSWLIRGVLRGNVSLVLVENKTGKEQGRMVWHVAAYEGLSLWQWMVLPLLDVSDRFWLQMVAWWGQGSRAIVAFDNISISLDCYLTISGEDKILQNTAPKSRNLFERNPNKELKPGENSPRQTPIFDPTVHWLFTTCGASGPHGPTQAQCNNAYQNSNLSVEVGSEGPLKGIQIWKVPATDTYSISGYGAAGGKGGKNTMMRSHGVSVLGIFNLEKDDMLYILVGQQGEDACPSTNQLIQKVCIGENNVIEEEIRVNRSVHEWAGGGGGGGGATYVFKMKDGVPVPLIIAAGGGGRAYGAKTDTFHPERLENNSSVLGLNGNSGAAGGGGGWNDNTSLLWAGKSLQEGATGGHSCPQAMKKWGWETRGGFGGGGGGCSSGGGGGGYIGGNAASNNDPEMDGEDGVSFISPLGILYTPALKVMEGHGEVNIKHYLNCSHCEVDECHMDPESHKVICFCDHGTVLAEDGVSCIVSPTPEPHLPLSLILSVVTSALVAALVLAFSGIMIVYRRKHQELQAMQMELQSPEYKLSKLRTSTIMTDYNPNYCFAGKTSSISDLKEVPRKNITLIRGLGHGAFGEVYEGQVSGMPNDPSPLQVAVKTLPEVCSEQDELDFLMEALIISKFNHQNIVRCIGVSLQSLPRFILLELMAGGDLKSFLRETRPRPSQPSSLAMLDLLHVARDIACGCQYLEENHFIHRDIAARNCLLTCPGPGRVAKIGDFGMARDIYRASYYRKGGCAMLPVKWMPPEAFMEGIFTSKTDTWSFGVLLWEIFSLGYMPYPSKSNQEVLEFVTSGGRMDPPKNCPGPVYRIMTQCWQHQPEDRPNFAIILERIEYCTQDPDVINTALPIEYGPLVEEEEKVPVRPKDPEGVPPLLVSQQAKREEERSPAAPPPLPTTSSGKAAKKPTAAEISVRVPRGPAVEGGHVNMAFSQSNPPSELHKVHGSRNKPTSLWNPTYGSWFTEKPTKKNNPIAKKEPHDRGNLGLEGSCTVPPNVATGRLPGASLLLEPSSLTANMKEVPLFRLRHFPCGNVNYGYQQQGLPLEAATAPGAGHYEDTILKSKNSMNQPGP
Tyrosine-protein kinase BTK (Homo sapiens), sequence (Q06187 whole entry): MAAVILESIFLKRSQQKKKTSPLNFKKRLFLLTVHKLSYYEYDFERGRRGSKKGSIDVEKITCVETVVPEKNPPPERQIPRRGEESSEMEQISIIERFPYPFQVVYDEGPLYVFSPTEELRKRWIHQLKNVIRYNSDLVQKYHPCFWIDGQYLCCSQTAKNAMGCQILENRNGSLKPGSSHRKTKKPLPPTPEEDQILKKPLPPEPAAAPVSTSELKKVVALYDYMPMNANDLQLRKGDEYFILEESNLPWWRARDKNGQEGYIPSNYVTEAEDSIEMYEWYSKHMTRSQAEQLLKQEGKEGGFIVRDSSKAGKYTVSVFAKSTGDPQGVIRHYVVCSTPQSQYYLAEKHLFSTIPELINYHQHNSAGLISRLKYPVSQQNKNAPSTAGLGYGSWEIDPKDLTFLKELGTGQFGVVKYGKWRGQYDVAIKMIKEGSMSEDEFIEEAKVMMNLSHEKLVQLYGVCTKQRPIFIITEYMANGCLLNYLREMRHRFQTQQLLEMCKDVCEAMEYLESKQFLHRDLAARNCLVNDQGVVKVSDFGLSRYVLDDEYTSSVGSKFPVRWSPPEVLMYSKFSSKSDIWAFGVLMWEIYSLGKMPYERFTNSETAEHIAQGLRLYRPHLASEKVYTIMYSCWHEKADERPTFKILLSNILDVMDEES
Mitogen-activated protein kinase 1 (Homo sapiens), sequence (P28482 whole entry): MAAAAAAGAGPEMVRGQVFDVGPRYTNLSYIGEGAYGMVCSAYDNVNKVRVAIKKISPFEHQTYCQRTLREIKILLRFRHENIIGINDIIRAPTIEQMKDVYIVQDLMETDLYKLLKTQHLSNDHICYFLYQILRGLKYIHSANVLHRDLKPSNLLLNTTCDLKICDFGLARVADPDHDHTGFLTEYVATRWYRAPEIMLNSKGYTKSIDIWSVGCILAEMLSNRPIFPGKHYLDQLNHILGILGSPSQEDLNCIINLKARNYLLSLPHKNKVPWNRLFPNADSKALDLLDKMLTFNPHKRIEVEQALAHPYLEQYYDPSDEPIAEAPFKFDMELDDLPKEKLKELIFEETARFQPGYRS
Receptor tyrosine-protein kinase erbB-2 (Homo sapiens), sequence (P04626 whole entry): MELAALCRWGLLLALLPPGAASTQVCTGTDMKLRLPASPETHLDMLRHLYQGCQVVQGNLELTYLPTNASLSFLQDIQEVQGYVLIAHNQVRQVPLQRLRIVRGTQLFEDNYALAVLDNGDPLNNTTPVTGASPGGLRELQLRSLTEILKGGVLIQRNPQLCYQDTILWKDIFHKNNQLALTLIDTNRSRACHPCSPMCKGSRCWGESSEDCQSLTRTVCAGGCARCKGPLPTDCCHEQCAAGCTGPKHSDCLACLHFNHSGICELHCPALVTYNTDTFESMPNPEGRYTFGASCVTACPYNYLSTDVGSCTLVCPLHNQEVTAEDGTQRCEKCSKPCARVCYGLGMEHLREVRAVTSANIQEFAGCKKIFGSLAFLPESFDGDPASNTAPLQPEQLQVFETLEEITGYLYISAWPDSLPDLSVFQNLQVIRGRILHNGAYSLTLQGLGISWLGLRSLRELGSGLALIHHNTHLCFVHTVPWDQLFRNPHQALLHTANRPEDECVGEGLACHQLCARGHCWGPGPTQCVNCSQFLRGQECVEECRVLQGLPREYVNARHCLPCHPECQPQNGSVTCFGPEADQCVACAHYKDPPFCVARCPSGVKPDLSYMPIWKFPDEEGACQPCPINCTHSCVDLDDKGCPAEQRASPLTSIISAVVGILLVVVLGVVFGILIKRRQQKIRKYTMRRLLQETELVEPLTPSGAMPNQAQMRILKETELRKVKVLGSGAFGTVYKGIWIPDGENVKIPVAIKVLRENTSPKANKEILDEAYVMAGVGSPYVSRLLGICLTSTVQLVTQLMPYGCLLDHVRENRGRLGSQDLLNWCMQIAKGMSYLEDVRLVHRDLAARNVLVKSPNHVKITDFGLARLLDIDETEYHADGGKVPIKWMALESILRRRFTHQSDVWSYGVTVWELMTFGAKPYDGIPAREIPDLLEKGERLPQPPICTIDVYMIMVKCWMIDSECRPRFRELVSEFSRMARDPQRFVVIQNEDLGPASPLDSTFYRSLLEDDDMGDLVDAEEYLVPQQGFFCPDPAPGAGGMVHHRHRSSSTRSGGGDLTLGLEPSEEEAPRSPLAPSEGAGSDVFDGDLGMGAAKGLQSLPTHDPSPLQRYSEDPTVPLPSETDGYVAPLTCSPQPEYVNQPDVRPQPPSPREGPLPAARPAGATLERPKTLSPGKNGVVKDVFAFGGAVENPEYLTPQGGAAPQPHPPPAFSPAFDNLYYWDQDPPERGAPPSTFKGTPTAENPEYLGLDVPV
Tyrosine-protein kinase JAK2 (Homo sapiens), sequence (O60674 whole entry): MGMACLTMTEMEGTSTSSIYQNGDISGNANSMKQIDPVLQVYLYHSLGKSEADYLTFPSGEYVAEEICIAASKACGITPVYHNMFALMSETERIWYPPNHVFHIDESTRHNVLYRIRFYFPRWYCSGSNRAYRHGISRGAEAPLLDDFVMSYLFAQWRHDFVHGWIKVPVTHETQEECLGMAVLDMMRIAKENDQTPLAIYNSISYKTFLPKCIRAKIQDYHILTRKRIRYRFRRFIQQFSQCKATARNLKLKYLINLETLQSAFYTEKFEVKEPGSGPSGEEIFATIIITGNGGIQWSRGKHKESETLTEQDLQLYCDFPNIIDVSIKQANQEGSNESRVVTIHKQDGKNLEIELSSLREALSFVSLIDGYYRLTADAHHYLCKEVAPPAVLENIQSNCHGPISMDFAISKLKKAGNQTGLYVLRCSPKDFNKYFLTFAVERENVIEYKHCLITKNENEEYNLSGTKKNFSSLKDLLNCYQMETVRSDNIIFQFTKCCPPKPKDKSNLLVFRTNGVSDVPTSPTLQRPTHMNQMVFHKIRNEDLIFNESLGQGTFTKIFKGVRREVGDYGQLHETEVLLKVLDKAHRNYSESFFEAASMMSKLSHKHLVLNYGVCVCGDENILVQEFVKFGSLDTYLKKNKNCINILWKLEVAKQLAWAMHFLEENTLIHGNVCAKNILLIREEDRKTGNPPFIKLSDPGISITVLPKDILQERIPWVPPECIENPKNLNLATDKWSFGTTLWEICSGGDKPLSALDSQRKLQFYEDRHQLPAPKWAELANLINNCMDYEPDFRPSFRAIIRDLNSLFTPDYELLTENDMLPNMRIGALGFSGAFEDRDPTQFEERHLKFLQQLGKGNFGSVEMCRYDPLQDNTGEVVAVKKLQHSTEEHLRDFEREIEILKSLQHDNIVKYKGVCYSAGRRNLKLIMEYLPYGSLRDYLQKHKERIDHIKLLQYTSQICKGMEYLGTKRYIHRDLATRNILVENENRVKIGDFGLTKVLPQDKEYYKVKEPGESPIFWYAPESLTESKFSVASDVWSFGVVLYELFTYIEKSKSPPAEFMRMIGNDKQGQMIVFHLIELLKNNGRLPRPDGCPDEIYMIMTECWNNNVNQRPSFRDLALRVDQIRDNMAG

Cc1ccc(C(=O)Nc2cccc(C(F)(F)F)c2)cc1-c1ccc2c(-c3cnn(C4CC4)c3)n[nH]c2c1
inhibition [1]: Active
inhibition [2]: 80.9%
inhibition [3]: 71.7%
IC50 [4]: 108 nM
inhibition [5]: 100%
inhibition [6]: 2.7%
IC50 [7]: 307 nM
inhibition [8]: 48%
inhibition [9]: 93.5%
inhibition [10]: 0%
inhibition [11]: 5.4%
inhibition [12]: 76.7%

Reference: ChEMBL document CHEMBL4411287, “Discovery and optimization of a series of 3-substituted indazole derivatives as multi-target kinase inhibitors for the treatment of lung squamous cell carcinoma” (Eur J Med Chem, 2019)
